# Measurements from ChEMBL document CHEMBL1649132, “Dry powder nitroimidazopyran antibiotic PA-824 aerosol for inhalation” (Antimicrob Agents Chemother, 2009).
# Assays:
# [1] = Chemical stability of the compound at 40 degC; format: physicochemical
# [2] = Chemical stability of the compound after 6 months; format: physicochemical; conditions: 4383 h
# [3] = Chemical stability of the compound after 12 months; format: physicochemical; conditions: 8766 h
# Cavia porcellus [4] = assay: AUC (0 to infinity) in guinea pig at 20 mg/kg, iv by HPLC method; format: ADME, organism-based, Plasma; parameters: time infinity, dose 20 mg/kg, route intravenous; conditions: in vivo
# Procedure, shortened: (§1)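 Healthy male guinea pigs (463.86 ± 65.11 g), jugular vein cannulated 24 h before dosing; n = 6 or 7 per group. Dosing was i.v. solution 20 mg/kg, oral gavage of mixed micelle suspension (10% hydroxypropyl-β-cyclodextrin, 10% lecithin) 40 mg/kg, or intratracheal insufflation of porous dry powder at nominal 20, 40, 60 mg/kg. For insufflation, the delivered dose was taken by weighing the device before and after. Blood was drawn 0–24 h (to 32 h at 60 mg/kg) and plasma assayed by validated HPLC-UV (standards 0.20–50 µg/ml).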
# [5] = Elimination rate constant in guinea pig at 20 mg/kg, iv by HPLC method; format: ADME, organism-based, Cavia porcellus; parameters: dose 20 mg/kg, route intravenous; conditions: in vivo; procedure, shortened: as §1
# [6] = Half life in guinea pig at 20 mg/kg, iv by HPLC method; format: ADME, organism-based, Cavia porcellus; parameters: dose 20 mg/kg, route intravenous; conditions: in vivo; procedure, shortened: as §1
# [7] = Mean residence time in guinea pig at 20 mg/kg, iv by HPLC method; format: ADME, organism-based, Cavia porcellus; parameters: dose 20 mg/kg, route intravenous; conditions: in vivo; procedure, shortened: as §1
# [8] = Cmax in guinea pig at 20 mg/kg, iv by HPLC method; format: ADME, organism-based, Cavia porcellus; parameters: dose 20 mg/kg, route intravenous; conditions: in vivo; procedure, shortened: as §1
# [9] = Tmax in guinea pig at 20 mg/kg, iv by HPLC method; format: ADME, organism-based, Cavia porcellus; parameters: dose 20 mg/kg, route intravenous; conditions: in vivo; procedure, shortened: as §1
# Cavia porcellus [10] = assay: AUC (0 to infinity) in guinea pig at 40 mg/kg, po by HPLC method; format: ADME, organism-based, Plasma; parameters: time infinity, dose 40 mg/kg, route oral; conditions: in vivo; procedure, shortened: as §1
# [11] = Elimination rate constant in guinea pig at 40 mg/kg, po by HPLC method; format: ADME, organism-based, Cavia porcellus; parameters: dose 40 mg/kg, route oral; conditions: in vivo; procedure, shortened: as §1
# [12] = Half life in guinea pig at 40 mg/kg, po by HPLC method; format: ADME, organism-based, Cavia porcellus; parameters: dose 40 mg/kg, route oral; conditions: in vivo; procedure, shortened: as §1
# [13] = Mean residence time in guinea pig at 40 mg/kg, po by HPLC method; format: ADME, organism-based, Cavia porcellus; parameters: dose 40 mg/kg, route oral; conditions: in vivo; procedure, shortened: as §1
# [14] = Cmax in guinea pig at 40 mg/kg, po by HPLC method; format: ADME, organism-based, Cavia porcellus; parameters: dose 40 mg/kg, route oral; conditions: in vivo; procedure, shortened: as §1
# [15] = Tmax in guinea pig at 40 mg/kg, po by HPLC method; format: ADME, organism-based, Cavia porcellus; parameters: dose 40 mg/kg, route oral; conditions: in vivo; procedure, shortened: as §1
# Cavia porcellus [16] = assay: Bioavailability (0 to infinity) in guinea pig at 40 mg/kg, po by HPLC method; format: ADME, organism-based; conditions: in vivo; procedure, shortened: as §1
# [17] = AUC (0 to infinity) in guinea pig at 20 mg/kg, administered via intratracheal insufflation by HPLC method; format: ADME, organism-based, Cavia porcellus; parameters: time infinity, dose 20 mg/kg, route endotracheal; conditions: plasma, inhaled or intranasal; procedure, shortened: as §1
# [18] = Elimination rate constant in guinea pig at 20 mg/kg, administered via intratracheal insufflation by HPLC method; format: ADME, organism-based, Cavia porcellus; parameters: dose 20 mg/kg, route endotracheal; conditions: in vivo, inhaled or intranasal; procedure, shortened: as §1
# [19] = Half life in guinea pig at 20 mg/kg, administered via intratracheal insufflation by HPLC method; format: ADME, organism-based, Cavia porcellus; parameters: dose 20 mg/kg, route endotracheal; conditions: in vivo, inhaled or intranasal; procedure, shortened: as §1
# [20] = Mean residence time in guinea pig at 20 mg/kg, administered via intratracheal insufflation by HPLC method; format: ADME, organism-based, Cavia porcellus; parameters: dose 20 mg/kg, route endotracheal; conditions: in vivo, inhaled or intranasal; procedure, shortened: as §1
# [21] = Cmax in guinea pig at 20 mg/kg, administered via intratracheal insufflation by HPLC method; format: ADME, organism-based, Cavia porcellus; parameters: dose 20 mg/kg, route endotracheal; conditions: in vivo, inhaled or intranasal; procedure, shortened: as §1
# [22] = Tmax in guinea pig at 20 mg/kg, administered via intratracheal insufflation by HPLC method; format: ADME, organism-based, Cavia porcellus; parameters: dose 20 mg/kg, route endotracheal; conditions: in vivo, inhaled or intranasal; procedure, shortened: as §1
# [23] = Bioavailability (0 to infinity) in guinea pig at 20 mg/kg, administered via intratracheal insufflation by HPLC method; format: ADME, organism-based, Cavia porcellus; conditions: in vivo, inhaled or intranasal; procedure, shortened: as §1
# [24] = Bioavailability in guinea pig at 20 mg/kg, administered via intratracheal insufflation by HPLC method; format: ADME, organism-based, Cavia porcellus; conditions: in vivo, inhaled or intranasal; procedure, shortened: as §1
# [25] = AUC (0 to infinity) in guinea pig at 40 mg/kg, administered via intratracheal insufflation by HPLC method; format: ADME, organism-based, Cavia porcellus; parameters: time infinity, dose 40 mg/kg, route endotracheal; conditions: plasma, inhaled or intranasal; procedure, shortened: as §1
# [26] = Elimination rate constant in guinea pig at 40 mg/kg, administered via intratracheal insufflation by HPLC method; format: ADME, organism-based, Cavia porcellus; parameters: dose 40 mg/kg, route endotracheal; conditions: in vivo, inhaled or intranasal; procedure, shortened: as §1
smiles,measurement,setting,value
O=[N+]([O-])c1cn2c(n1)OC[C@@H](OCc1ccc(OC(F)(F)F)cc1)C2 [PRETOMANID],Stability,[1],Stable
same,Stability,[2],Unstable
same,Stability,[3],Stable
same,AUC,Cavia porcellus [4],26540 ng·h/mL
same,k el,[5],0.000103 s⁻¹
same,half-life,[6],1.91 h
same,MRT,[7],2.69 h
same,Cmax,[8],9190 ng/mL
same,Tmax,[9],6.6 min
same,AUC,Cavia porcellus [10],25770 ng·h/mL
same,k el,[11],8.33e-05 s⁻¹
same,half-life,[12],2.43 h
same,MRT,[13],5.37 h
same,Cmax,[14],4140 ng/mL
same,Tmax,[15],4 h
same,F,Cavia porcellus [16],0.56%
same,AUC(0-inf),[17],14800 ng·h/mL
same,k el,[18],6.67e-05 s⁻¹
same,half-life,[19],2.83 h
same,MRT,[20],5.17 h
same,Cmax,[21],2010 ng/mL
same,Tmax,[22],4.33 h
same,bioavailability,[23],0.59%
same,bioavailability,[24],2.11%
same,AUC(0-inf),[25],32300 ng·h/mL
same,k el,[26],4.72e-05 s⁻¹
